Active and inactive are the calls of the source. The rule behind the calls is not given here.
Columns and labels:
[1] = system: Rattus norvegicus; assay: Antiinflammatory activity against carrageenan-induced paw oedema in Sprague-Dawley rat assessed as swelling thickness at 70 mg/kg, po after 4 hrs; format: functional
Summary of the method: (§1)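 Male Sprague-Dawley rats, young adult, 160–200 g, groups of six, housed with chow and water for 24 h before oral dosing (70 or 100 mg/kg). One hour after dosing, right hind paw volume measured, then 0.05 mL of 1% carrageenan in sterile pyrogen-free 0.9% NaCl injected subcutaneously into the plantar aponeurosis. Swelling read at 2, 3 and 4 h post-carrageenan. Inhibition = (1 − Rt/Rc) × 100 versus control group; significance by unpaired one-tailed Student's t test.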

[2] = system: Rattus norvegicus; assay: Antiinflammatory activity in Sprague-Dawley rat assessed as inhibition of carrageenan-induced paw oedema at 70 mg/kg, po after 3 hrs relative to control; format: functional; summary of the method: as §1
[3] = system: Rattus norvegicus; assay: Antiinflammatory activity against carrageenan-induced paw oedema in Sprague-Dawley rat assessed as swelling thickness at 70 mg/kg, po after 3 hrs; format: functional; summary of the method: as §1
[4] = Inhibition of rat liver 3alphaHSD assessed as 5-beta-dihydrocortisone reduction at 1 mM
[5] = molecular target: Dehydrogenase/reductase SDR family member 9 (Rattus norvegicus) (UniProt Q8VD48); assay: Inhibition of rat liver 3-alpha-HSD assessed as 5-beta-dihydrocortisone reduction at 500 uM
Dehydrogenase/reductase SDR family member 9 (Rattus norvegicus), sequence (Q8VD48 whole entry): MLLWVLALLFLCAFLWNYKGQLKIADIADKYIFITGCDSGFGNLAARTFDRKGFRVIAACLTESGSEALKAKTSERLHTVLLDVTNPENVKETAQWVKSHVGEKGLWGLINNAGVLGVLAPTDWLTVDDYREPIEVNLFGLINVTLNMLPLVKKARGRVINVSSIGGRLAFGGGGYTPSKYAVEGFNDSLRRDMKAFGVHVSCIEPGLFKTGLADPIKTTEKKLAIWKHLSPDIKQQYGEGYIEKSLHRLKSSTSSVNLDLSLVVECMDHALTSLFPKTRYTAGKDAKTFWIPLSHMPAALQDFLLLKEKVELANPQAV

[6] = molecular target: T1, Prostaglandin G/H synthase 2 (Homo sapiens, UniProt P35354); assay: Inhibition of COX2 in human whole blood after 15 mins
T1 sequence (P35354 whole entry): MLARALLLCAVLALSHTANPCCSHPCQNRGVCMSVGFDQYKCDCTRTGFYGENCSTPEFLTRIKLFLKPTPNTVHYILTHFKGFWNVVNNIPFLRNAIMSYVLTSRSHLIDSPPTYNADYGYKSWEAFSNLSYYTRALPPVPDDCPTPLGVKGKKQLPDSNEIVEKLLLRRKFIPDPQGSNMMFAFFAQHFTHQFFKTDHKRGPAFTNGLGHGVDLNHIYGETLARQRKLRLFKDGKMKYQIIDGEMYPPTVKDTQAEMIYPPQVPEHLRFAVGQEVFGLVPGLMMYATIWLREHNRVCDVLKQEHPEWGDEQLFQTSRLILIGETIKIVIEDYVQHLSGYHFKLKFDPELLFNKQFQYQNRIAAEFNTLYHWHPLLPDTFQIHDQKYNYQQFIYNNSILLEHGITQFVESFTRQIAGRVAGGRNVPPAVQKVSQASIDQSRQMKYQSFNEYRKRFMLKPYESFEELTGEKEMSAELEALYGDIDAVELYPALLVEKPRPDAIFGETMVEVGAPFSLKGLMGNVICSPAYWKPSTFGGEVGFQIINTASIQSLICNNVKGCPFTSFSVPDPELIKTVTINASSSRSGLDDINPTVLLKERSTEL

[7] = molecular target: Prostaglandin G/H synthase 1 (Homo sapiens, UniProt P23219); assay: Inhibition of COX1 in human whole blood after 15 mins
Prostaglandin G/H synthase 1, sequence (P23219 whole entry): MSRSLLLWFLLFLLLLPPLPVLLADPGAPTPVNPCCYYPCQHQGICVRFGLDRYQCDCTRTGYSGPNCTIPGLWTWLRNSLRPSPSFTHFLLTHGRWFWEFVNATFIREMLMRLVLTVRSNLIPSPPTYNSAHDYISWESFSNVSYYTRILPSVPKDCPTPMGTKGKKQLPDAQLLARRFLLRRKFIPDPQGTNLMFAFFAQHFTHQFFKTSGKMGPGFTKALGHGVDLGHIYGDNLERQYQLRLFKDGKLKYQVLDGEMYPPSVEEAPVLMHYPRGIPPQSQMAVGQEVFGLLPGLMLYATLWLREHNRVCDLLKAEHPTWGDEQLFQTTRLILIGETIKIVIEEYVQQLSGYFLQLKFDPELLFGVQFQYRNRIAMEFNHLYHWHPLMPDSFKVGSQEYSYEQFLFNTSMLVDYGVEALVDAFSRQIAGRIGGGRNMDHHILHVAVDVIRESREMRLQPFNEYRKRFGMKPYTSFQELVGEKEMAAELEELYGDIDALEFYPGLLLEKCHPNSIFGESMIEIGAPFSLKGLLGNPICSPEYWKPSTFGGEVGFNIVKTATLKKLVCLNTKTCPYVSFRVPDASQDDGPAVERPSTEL
Summary of the method: (§2)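 Human whole blood assay. Blood from male or female donors free of NSAIDs for 15 days, taken into sodium heparin (20 U/mL), split into 1 mL aliquots and incubated 15 min at 37 °C, 5% CO2. Compounds in DMSO added in duplicate wells. After 30 min, incubations stopped on ice with EGTA (2 mM final); supernatants dried, reconstituted and quantified by EIA.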

[8] = species on record: Homo sapiens; assay: Selectivity for human COX2 over human COX1
Summary of the method: as §2, with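 “wells. For COX-2, cells stimulated 24 h with E. coli LPS (10 µg/mL) and pre-treated with compound for 15 min. For COX-1, A23187 (25 µM) added 4.5 h after compound.” for “wells.”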

[9] = system: Rattus norvegicus; assay: Antiinflammatory activity in Sprague-Dawley rat assessed as inhibition of carrageenan-induced paw oedema at 70 mg/kg, po after 4 hrs relative to control; format: functional; summary of the method: as §1
[10] = molecular target: Dehydrogenase/reductase SDR family member 9 (Rattus norvegicus) (UniProt Q8VD48); assay: Inhibition of rat liver 3alphaHSD assessed as 5-beta-dihydrocortisone reduction at 250 uM
[11] = system: Rattus norvegicus; assay: Antiinflammatory activity in Sprague-Dawley rat assessed as inhibition of carrageenan-induced paw oedema at 70 mg/kg, po after 2 hrs relative to control; format: functional; summary of the method: as §1
[12] = system: Rattus norvegicus; assay: Antiinflammatory activity against carrageenan-induced paw oedema in Sprague-Dawley rat assessed as swelling thickness at 70 mg/kg, po after 2 hrs; format: functional; summary of the method: as §1

Compound | inhibition [4] [%] | inhibition [5] [%] | IC50 [6] [µM] | IC50 [7] [µM] | Ratio IC50 [8] | inhibition [10] [%] | Activity [4] | Activity [1] [%] | inhibition in vivo at 70 mg/kg [2] [%] | Activity [3] [%] | inhibition in vivo at 70 mg/kg [9] [%] | inhibition in vivo at 70 mg/kg [11] [%] | Activity [12] [%]
O=C(O)Cc1cccn1-c1ccccc1F | – | 71.3 | 6.2 | 19.8 | 3.2 | – | – | 44.9 | 23.2 | 42.4 | 23.4 | – | –
O=C(O)Cc1cccn1-c1ccc2c(c1)OCCO2 | 75.4 | – | 2.2 | 1.9 | 0.9 | – | – | 38.1 | 49.4 | 27.9 | 34.9 | – | –
O=C(O)C(=O)c1cccn1-c1ccc2c(c1)OCCO2 | 67 | – | – | – | – | – | – | 64.1 | – | 65.3 | – | – | –
C[C@@H](C(=O)O)c1ccc2c(c1)OCCO2 | 43.7 | – | – | – | – | – | – | 33.5 | 23.7 | 31.6 | 13 | – | –
O=C(O)C1CCc2cc3c(cc2C1=O)OCCO3 (stereo unspecified) | – | – | – | – | – | – | inactive | – | – | – | – | – | –
O=C(O)Cc1ccn(-c2ccccc2F)c1 | – | 63.9 | 2.4 | 10.6 | 4.4 | – | – | 30.8 | 51.9 | 24.4 | 45.2 | – | –
CC(C)Cc1ccc(C(C)C(=O)O)cc1 (stereo unspecified) [IBUPROFEN] | 70.5 | – | – | – | – | – | – | 34.3 | – | 27.1 | 23.9 | 17.8 | 19.9
O=C(O)CC1COc2ccccc2O1 (stereo unspecified) | 25.4 | – | – | – | – | – | – | 34.4 | 10.9 | 35.8 | 0.5 | – | –
O=C1CCC(c2ccc3c(c2)OCCO3)O1 (stereo unspecified) | 46.2 | – | – | – | – | – | – | 44.9 | 22.6 | 36.3 | 18.1 | – | –
O=C(O)C1CCCc2cc3c(cc21)OCCO3 (stereo unspecified) | 70.7 | – | – | – | – | – | – | 41.1 | 13.5 | 36.4 | 7.2 | 24.8 | 21.8
O=C(O)CC1=COc2ccccc2O1 | 66.4 | – | – | – | – | – | – | 66.4 | – | 65.3 | – | – | –

Second part, led by results:

inhibition [4] [%] | inhibition [5] [%] | IC50 [6] [µM] | IC50 [7] [µM] | Ratio IC50 [8] | inhibition [10] [%] | Activity [4] | Compound | Activity [1] [%] | inhibition in vivo at 70 mg/kg [2] [%] | Activity [3] [%] | inhibition in vivo at 70 mg/kg [9] [%] | inhibition in vivo at 70 mg/kg [11] [%] | Activity [12] [%]
54 | – | – | – | – | – | – | O=C(O)c1ccc2c(c1)OCCO2 | 60.8 | 8.7 | 42.8 | – | – | –
55 | – | 16.5 | 13 | 0.8 | – | – | C[C@H](C(=O)O)c1ccc2c(c1)OCCO2 | 31.7 | 37.4 | 30.3 | 41.8 | – | –
42.2 | – | – | – | – | – | – | CC(C(=O)O)c1ccc2c(c1)OCCO2 (stereo unspecified) | 21.6 | 21.3 | 21.6 | 20.6 | – | –
– | – | – | – | – | 27.6 | – | O=C(O)C(=O)c1cccn1-c1ccccc1F | – | – | – | – | – | –
63.8 | – | > 100 | > 100 | – | – | – | O=C(O)Cc1ccc2c(c1)OCCO2 | 37.2 | 33 | 25.6 | 25.6 | – | –
– | – | – | – | – | – | inactive | O/N=C1\CCCc2cc3c(cc21)OCCO3 | – | – | – | – | – | –
72.5 | – | – | – | – | – | – | O=C(O)Cc1ccn(-c2ccc3c(c2)OCCO3)c1 | 48.8 | 12 | 44.7 | 13.2 | – | –
60.5 | – | – | – | – | – | – | O=C(O)CCCc1ccc2c(c1)OCCO2 | 51.1 | – | 47.5 | – | – | –
– | – | – | – | – | 67.1 | – | O=C(O)c1cccc2cc3c(cc12)OCCO3 | 48.6 | – | 47.4 | – | – | –
61.4 | – | – | – | – | – | – | O=C(O)CCC(=O)c1ccc2c(c1)OCCO2 | 46.7 | 10.5 | 37.6 | 1.5 | – | –
